One may read the inhibition as the change of the read-out against control, counted positive when it falls.

Molecules are shown by their SMILES. Calls of active or inactive are those of the source.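 How the source made its calls, unless noted: active means fluorescence slope after compound addition differing from the mean of all screened samples at 99.7% confidence, in either direction; inactive means the rest.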

This note sets out measurements from PubChem BioAssay.

The nature of assay [1]: inhibitors of TNFa-induced NFkB p65 translocation, primary screen, imaging, HUVEC, MLSMR starter and 10KST1 sets (AID 438;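 active means inhibition above 20% together with a positive visual image hit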;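 further: compound added about 3h40 before a 20 min TNFalpha stimulation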;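 on inhibition: signal is the nuclear over cytoplasmic p65 intensity ratio per well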). The following applies: HUVEC TNFa-induced p65 nuclear translocation; cell count: measured here: nuclei count (cytotoxicity indicator), at 2.08 µM; inhibition: at 2 µM, stronger effect = higher value, 0% TNFa-plus-vehicle, 100% no-TNFa wells.
The nature of assay [2]: reduction of polyQ htt aggregates in cells – imaging, exon1htt(103Q)mCFP cells, high-content imaging, primary screen (AID 483;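 active means visual image review flags a hit and inhibition of aggregation exceeds 20%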;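 further: compound exposure lasted 3 days before fixation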;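 on nuclei count: percent of the per-plate median nuclei count of sample wells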). The following applies: exon1htt(103Q)mCFP cell line, aggregate imaging, at 2 µM; inhibition of aggregation: stronger effect = higher value; nuclei count: measured here: cell count, toxicity.
The nature of assay [3]: endothelial E-selectin expression blockers – imaging, HUVEC, immunofluorescence, MLSMR starter and 10KST1 sets, primary screen (AID 487;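 active means visually confirmed hit in the image check and inhibition above 20%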;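 on inhibition: signal is fraction of cell area covered by stained E-selectin grains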;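 on nuclei count: 100% = median nuclei count of all wells on the same plate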). The following applies: HUVEC TNFalpha-induced E-selectin immunofluorescence imaging, at 2 µM; inhibition: stronger effect = higher value; nuclei count: measured here: cell number, toxicity.
In assay [4] the target is Voltage-gated potassium channel subunit beta-2 (Rattus norvegicus) (UniProt P62483). Description: inhibitors of rat Kvbeta2 reductase activity – biochemical, NADPH fluorescence, primary screen (AID 622;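 active means fluorescence slope higher than the sample average by over 3 SD, cut at about -0.22 in these data, passing the limit was not always enough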;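 further: slope of raw intensity against log time taken from 70 to 1610 s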). The conditions noted are these: recombinant KvBeta, 4-cyanobenzaldehyde reduction, at 10 µM, stronger effect = higher value.
Voltage-gated potassium channel subunit beta-2 (Rattus norvegicus), sequence (P62483 whole entry, looked up): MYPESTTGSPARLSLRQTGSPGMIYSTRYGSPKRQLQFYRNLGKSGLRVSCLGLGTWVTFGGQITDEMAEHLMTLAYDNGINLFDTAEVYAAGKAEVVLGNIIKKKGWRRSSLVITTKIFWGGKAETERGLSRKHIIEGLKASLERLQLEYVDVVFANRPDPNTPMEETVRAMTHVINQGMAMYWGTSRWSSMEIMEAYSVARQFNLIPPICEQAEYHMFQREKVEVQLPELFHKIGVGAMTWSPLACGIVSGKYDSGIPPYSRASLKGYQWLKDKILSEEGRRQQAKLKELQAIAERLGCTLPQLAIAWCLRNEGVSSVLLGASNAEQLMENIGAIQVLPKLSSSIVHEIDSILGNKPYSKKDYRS
The target is the same in assay [5]. Nature of the assay: enhancers of rat Kvbeta2 NADPH turnover – biochemical, NADPH fluorescence, primary screen (AID 623;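 active means NADPH fluorescence slope more negative than the mean of all samples by about 3 SD, 99.7% confidence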;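 further: fluorescence intensity change per second fitted from 20 to 320 s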). The following applies: Recombinant KvBeta, NADPH fluorescence decrease slope, 10 min; at 10 µM; stronger effect = lower value.
Assay [6] deals with Alpha-2C adrenergic receptor (Homo sapiens) (UniProt P18825). Nature of the assay: compounds altering alpha2C-coupled GIRK flux – cell-based, HEK293 alpha2C/GIRK1/2, thallium flux, primary screen (AID 624).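 Further: slope of fluorescence ratio to pre-addition baseline per second over 15 to 24 s.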 The following applies: thallium flux BTC fluorescence, at 10 µM, actives lie on both sides.
Alpha-2C adrenergic receptor (Homo sapiens), sequence (P18825 whole entry, looked up): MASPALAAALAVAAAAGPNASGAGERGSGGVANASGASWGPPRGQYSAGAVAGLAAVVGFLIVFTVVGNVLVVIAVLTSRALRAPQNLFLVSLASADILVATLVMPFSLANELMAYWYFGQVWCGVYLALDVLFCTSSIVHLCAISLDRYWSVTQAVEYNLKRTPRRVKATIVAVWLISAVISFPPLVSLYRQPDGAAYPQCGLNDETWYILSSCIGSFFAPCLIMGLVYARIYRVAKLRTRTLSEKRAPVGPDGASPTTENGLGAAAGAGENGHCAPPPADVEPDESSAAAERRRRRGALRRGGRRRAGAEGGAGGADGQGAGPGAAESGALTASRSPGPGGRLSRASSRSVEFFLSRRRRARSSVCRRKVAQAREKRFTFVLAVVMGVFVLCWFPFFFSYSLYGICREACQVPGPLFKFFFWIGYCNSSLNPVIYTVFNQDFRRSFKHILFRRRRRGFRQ
Assay [7] can be described thus: inhibitors of larval lipid processing in zebrafish, primary screen, whole organism, PED6 fluorescence, gall bladder and intestine (AID 686;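 active means a full or partial loss of lipid-probe fluorescence in the fish gall bladder, intestine or both, judged by eye; inactive means no fluorescence loss, or compound toxic to the fish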;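 further: larvae 5 to 7 days old with five fish per well; signal comes from phospholipase A2 cleavage of quenched PED6 carried via bile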). The conditions noted are these: Zebrafish larvae PED6 lipid processing, fluorescence scoring; screened at 20 µM (by protocol). Summed up: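 System: live zebrafish larvae aged 5-7 days, whole organism; measure: graded gall bladder and intestinal fluorescence inhibition per well; incubation: overnight exposure; reagent: ingested quenched lipid PED6 at 100 nM; signal: By-eye fluorescence microscopy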

Assay [8] in a line: blockers of RIG-like receptor reporter activation – cell-based, Sendai virus stimulus, luciferase, 10K MLSCN set, TLR/RLR signaling modifier project, primary screen (AID 602276;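 active means inhibition at or above 50% at 10 µM; inactive means inhibition below 50%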;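 further: firefly luciferase from ISG56 promoter only with Renilla not read in this screen; 0% = Sendai virus plus DMSO and 100% = medium plus DMSO without virus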). The following applies: HEK293 RL24 IRF3 luciferase reporter, at 10 µM, stronger effect = higher value. For orientation: In a reporter assay the amount or activity of a reporter protein is the signal.
A short description of assay [9]: TLR3 IRF3 reporter activation blockers – cell-based, poly I:C stimulus, luciferase, 10K MLSCN set, primary screen (AID 602277;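 active means inhibition of the reporter signal at or above 50%; inactive means inhibition below 50%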). The following applies: HEK293-TLR3 RL24 IRF3 luciferase reporter, at 10 µM, stronger effect = higher value.

Take `O=C(c1cccc2c1C(=O)N(Cc1cccnc1)C2)N1CCN(c2ccccc2)CC1`: the cell count in assay [1] was 941. For the same compound, the inhibition was 9.3% (inactive) in assay [1], -104% (inactive) in [3], 13.7% (inactive) in [8] and 9.9% (inactive) in assay [9]. In addition, the inhibition of aggregation in assay [2] is -5.7% (inactive). Further, the nuclei count amounted to 103% in assay [2] and 135% in [3]. Further, in [4], the fluorescence slope was -0.365 (inactive). In addition, the NADPH fluorescence slope in assay [5] is -6e-05 (inactive). Further, in [6], the slope was 0.00499 (inactive). In addition, the compound was called inactive in assay [7].

As for `O=C(CSc1nc2ccccc2c(=O)n1Cc1ccco1)NCc1ccccc1`, in assay [1], the cell count is 399. The inhibition in assay [1] was -6.1% (inactive); in assay [3] it was -6.6% (inactive); in assay [8], 19.4% (inactive); in [9], 9.86% (inactive). In addition, the inhibition of aggregation in assay [2] was 1.9% (inactive). Moreover, the nuclei count amounted to 87.8% in assay [2] and 103% in assay [3]. In addition, the fluorescence slope in assay [4] was -0.439 (inactive). Besides, the NADPH fluorescence slope in assay [5] is -4.9e-05 (inactive). Further, the slope in assay [6] is 0.0067 (inactive). For the same compound, the outcome in [7] was inactive.

In the case of `Cc1cc(NC(=O)C(C)(C)C)no1`, in assay [1], the cell count was 507. Besides, the inhibition in [1] is -8.7% (inactive); in [3], -50.6% (inactive); in [8] it was 16.1% (inactive); in [9] it was 20.8% (inactive). In addition, the inhibition of aggregation in [2] was -18% (inactive). Besides, the nuclei count amounted to 118% in assay [2] and 124% in assay [3]. Moreover, the fluorescence slope in [4] is -0.29 (inactive). In addition, the NADPH fluorescence slope in assay [5] is -1.1e-05 (inactive). Moreover, in [6], the slope is 0.005 (inactive). The result in assay [7] was inactive.

For the compound `COc1cccc(C2C(C(=O)c3cccs3)=C(O)C(=O)N2CCCn2ccnc2)c1OC` (stereo not drawn), the cell count in [1] was found to be 406. In addition, the inhibition in [1] is -2% (inactive); in assay [3], -168% (inactive); in assay [8], 8.13% (inactive); in assay [9] it was 7.94% (inactive). Besides, the inhibition of aggregation in assay [2] is 12.6% (inactive). In addition, the nuclei count in assay [2] was 96.7%; in assay [3], 106%. Further, the fluorescence slope in assay [4] was -0.341 (inactive). Moreover, in [5], the NADPH fluorescence slope is -6.6e-05 (inactive). Moreover, the slope in assay [6] was 0.0053 (inactive). Besides, the compound was called inactive in assay [7].

Turning to `c1ccc2c(-c3nc(-c4ccncc4)no3)cccc2c1`, the cell count in [1] is 313. The inhibition in assay [1] is -1.1% (inactive); in [3], -210% (inactive); in [8], -14.2% (inactive); in assay [9], -43.8% (inactive). Also, the inhibition of aggregation in [2] is -4.5% (inactive). Further, the figures for the nuclei count in assay [2] and in [3] were 88.4% and 118%, respectively. The fluorescence slope in assay [4] was -0.442 (inactive). The NADPH fluorescence slope in assay [5] was -3.1e-05 (inactive). Further, the slope in assay [6] was 0.00497 (inactive). In addition, the compound was called inactive in assay [7].

As for `O=C(NC1CCS(=O)(=O)C1)OC1CCCCC1` (stereo not drawn), the cell count in assay [1] was found to be 419. Further, the inhibition in [1] is -1.2% (inactive); in [3] it was -91.7% (inactive); in assay [8] it was 10.9% (inactive); in assay [9], 3.54% (inactive). The inhibition of aggregation in assay [2] was 2% (inactive). The results for the nuclei count in assay [2] and in [3] were 111% and 105%, respectively. Further, the fluorescence slope in assay [4] is -0.468 (inactive). Further, the NADPH fluorescence slope in assay [5] is -5.2e-05 (inactive). Besides, in assay [6], the slope is 0.0056 (inactive). In addition, in assay [7], the call was inactive.

Consider `CC(=O)Nc1ccc(Cc2ccncc2)cc1`, for which the cell count in assay [1] is 528. Besides, the inhibition in assay [1] was -7.4% (inactive); in [3], -40.3% (inactive); in [8], 6.14% (inactive); in assay [9] it was 4.37% (inactive). In addition, the inhibition of aggregation in assay [2] is 14.9% (inactive). The nuclei count was found to be 93.3% in assay [2] and 115% in assay [3]. The fluorescence slope in assay [4] is -0.39 (inactive). The NADPH fluorescence slope in assay [5] was -4.8e-05 (inactive). For the same compound, the slope in [6] is 0.00486 (inactive). Also, in assay [7], the result was inactive.

With `O=C(NCc1ccco1)c1cccc(S(=O)(=O)N2CCCCC2)c1`, the cell count in [1] was determined as 323. The inhibition in assay [1] is -3.6% (inactive); in assay [3], -87.1% (inactive); in assay [8] it was -13.9% (inactive); in assay [9], -7.47% (inactive). The inhibition of aggregation in assay [2] is -3.2% (inactive). Besides, the nuclei count in assay [2] is 112%; in assay [3], 120%. Besides, in assay [4], the fluorescence slope was -0.462 (inactive). Moreover, in assay [5], the NADPH fluorescence slope is 3.8e-05 (inactive). In addition, in assay [6], the slope is 0.00571 (inactive). The result in [7] was inactive.

As to `CC(C)(C)c1ccc(C(=O)N2CCC(C(=O)NCc3ccncc3)CC2)cc1`, the cell count in assay [1] was found to be 344. Further, the inhibition in assay [1] was -5.2% (inactive); in assay [3], -64.8% (inactive); in assay [8], -14.5% (inactive); in [9] it was -39% (inactive). In addition, the inhibition of aggregation in assay [2] is -12.2% (inactive). Further, the nuclei count amounted to 108% in [2] and 113% in assay [3]. Further, the fluorescence slope in assay [4] was -0.368 (inactive). The NADPH fluorescence slope in assay [5] is -4.7e-05 (inactive). Moreover, the slope in assay [6] was 0.00471 (inactive). Also, in assay [7], the call was inactive.

In the case of `CC(NC(=O)NC12CC3CC(CC(C3)C1)C2)C1CCCO1` (stereo not drawn), the cell count in assay [1] amounted to 356. For the same compound, the inhibition was 2.9% (inactive) in assay [1], 1.7% (inactive) in assay [3], 15.3% (inactive) in assay [8] and 8.29% (inactive) in assay [9]. For the same compound, the inhibition of aggregation in assay [2] was 0.8% (inactive). Also, the values for the nuclei count in assay [2] and in [3] were 80.4% and 87.1%, respectively. The fluorescence slope in [4] is -0.439 (inactive). For the same compound, the NADPH fluorescence slope in [5] was -2.2e-05 (inactive). For the same compound, in [6], the slope is 0.00592 (inactive). The compound was classed as inactive in assay [7].

`O=C(c1ccc(S(=O)(=O)N2CCC(c3nc4ccccc4s3)CC2)cc1)N1CCOCC1`: the cell count in assay [1] stood at 689. Moreover, the inhibition is -2.9% (inactive) in assay [1], -80.2% (inactive) in assay [3], -8.58% (inactive) in assay [8] and 3.6% (inactive) in assay [9]. Besides, the inhibition of aggregation in [2] is -25% (inactive). The nuclei count in [2] was 109%; in assay [3], 116%. For the same compound, in assay [4], the fluorescence slope was -0.392 (inactive). Further, the NADPH fluorescence slope in assay [5] was -9.6e-07 (inactive). Further, in assay [6], the slope was 0.00693 (inactive). Besides, the outcome in assay [7] was inactive.

On to `COc1ccc(C(C)NC(=O)c2ccoc2C)cc1OC` (stereo not drawn), for which the cell count in assay [1] came to 307. Moreover, the inhibition in [1] was -8.9% (inactive); in assay [3] it was 51.2% (inactive); in [8], 14.4% (inactive); in assay [9], 19.8% (inactive). Also, the inhibition of aggregation in assay [2] is -2.3% (inactive). Also, the nuclei count was found to be 105% in assay [2] and 54.3% in assay [3]. In addition, the fluorescence slope in [4] is -0.383 (inactive). Moreover, the NADPH fluorescence slope in assay [5] was -2.1e-05 (inactive). Besides, in assay [6], the slope is 0.00668 (inactive). Besides, the compound was called inactive in assay [7].

With `Cc1cccc(-n2ncc3c(NCc4cccs4)ncnc32)c1`, the cell count in assay [1] was 667. Further, the inhibition was 6.7% (inactive) in [1], -119% (inactive) in assay [3], -36.3% (inactive) in [8] and -95% (inactive) in assay [9]. In addition, the inhibition of aggregation in assay [2] was 0.1% (inactive). Also, the figures for the nuclei count in assay [2] and in assay [3] were 99.5% and 108%, respectively. Besides, in [4], the fluorescence slope is -0.458 (inactive). For the same compound, the NADPH fluorescence slope in [5] was -2.6e-05 (inactive). Moreover, the slope in assay [6] was 0.00473 (inactive). The outcome in assay [7] was inactive.

`CC(Sc1n[nH]c(=O)[nH]c1=O)C(=O)OCc1ccccc1` (stereo not drawn): in [1], the cell count came to 281. Also, the inhibition was -2.5% (inactive) in assay [1], -83.4% (inactive) in assay [3], 14.4% (inactive) in [8] and 10.9% (inactive) in assay [9]. In [2], the inhibition of aggregation was 10.6% (inactive). In addition, the nuclei count in assay [2] was 89.4%; in [3] it was 116%. Moreover, the fluorescence slope in assay [4] is -0.305 (inactive). Besides, in [5], the NADPH fluorescence slope is -2.2e-05 (inactive). For the same compound, the slope in assay [6] was 0.00608 (inactive). In addition, in assay [7], the outcome was inactive.
